The results in this text go back to ChEMBL document CHEMBL1152611, “Indene-based frameworks targeting the 5-HT6 serotonin receptor: ring constraint in indenylsulfonamides using cyclic amines and structurally abbreviated counterparts” (Bioorg Med Chem, 2009).

Some results are limits rather than exact numbers.

Assay [1] addresses T1, Alpha-2A adrenergic receptor (Homo sapiens, UniProt P08913).
T1 sequence (P08913 whole entry): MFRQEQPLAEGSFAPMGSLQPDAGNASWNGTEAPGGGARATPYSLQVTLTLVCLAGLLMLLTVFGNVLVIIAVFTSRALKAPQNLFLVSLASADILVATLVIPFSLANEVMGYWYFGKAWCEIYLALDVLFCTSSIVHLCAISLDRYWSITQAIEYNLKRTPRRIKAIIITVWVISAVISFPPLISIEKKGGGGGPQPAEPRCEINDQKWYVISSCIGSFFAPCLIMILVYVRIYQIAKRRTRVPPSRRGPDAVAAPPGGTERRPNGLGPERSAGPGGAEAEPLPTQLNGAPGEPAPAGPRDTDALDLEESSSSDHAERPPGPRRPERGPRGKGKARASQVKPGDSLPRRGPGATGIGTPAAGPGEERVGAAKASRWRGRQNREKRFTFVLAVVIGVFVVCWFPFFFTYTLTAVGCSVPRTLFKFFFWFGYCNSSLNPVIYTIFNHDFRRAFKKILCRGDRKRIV
Kind of assay: Inhibition of human alpha-2a adrenergic receptor.

Assay [2] has as its target T2, 5-hydroxytryptamine receptor 1A (Homo sapiens, UniProt P08908).
T2 sequence (P08908 whole entry): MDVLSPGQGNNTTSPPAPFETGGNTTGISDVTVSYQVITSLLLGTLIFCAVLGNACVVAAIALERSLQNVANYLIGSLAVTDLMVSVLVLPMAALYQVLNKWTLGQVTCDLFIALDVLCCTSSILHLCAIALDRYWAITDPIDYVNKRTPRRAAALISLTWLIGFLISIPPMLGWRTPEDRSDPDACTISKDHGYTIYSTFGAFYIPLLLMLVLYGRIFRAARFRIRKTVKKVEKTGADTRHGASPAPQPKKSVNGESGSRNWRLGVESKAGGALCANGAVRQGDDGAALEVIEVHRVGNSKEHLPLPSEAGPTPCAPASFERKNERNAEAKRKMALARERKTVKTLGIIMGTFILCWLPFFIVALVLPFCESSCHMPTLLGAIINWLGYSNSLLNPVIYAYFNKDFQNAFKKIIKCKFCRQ
In words: Inhibition of human 5HT1A receptor.

Assay [3] deals with T3, 5-hydroxytryptamine receptor 6 (Homo sapiens, UniProt P50406). Kind of assay: Displacement of [3H]LSD from human 5HT6 receptor expressed in HEK293 cells. It counts as cell-based. The method in brief: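 Commercial HEK-293 membranes with human 5-HT6 diluted 1:40 in 50 mM Tris-HCl, 10 mM MgCl2, 0.5 mM EDTA, pH 7.4. Incubated with 2.7 nM [3H]-LSD and 22.9 µg protein for 60 min at 37 °C, then filtered on PEI-treated glass fibre. Nonspecific binding defined with 100 µM serotonin. Triplicate points; IC50 from a regression line, converted to Ki by Cheng-Prusoff.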
T3 sequence (P50406 whole entry): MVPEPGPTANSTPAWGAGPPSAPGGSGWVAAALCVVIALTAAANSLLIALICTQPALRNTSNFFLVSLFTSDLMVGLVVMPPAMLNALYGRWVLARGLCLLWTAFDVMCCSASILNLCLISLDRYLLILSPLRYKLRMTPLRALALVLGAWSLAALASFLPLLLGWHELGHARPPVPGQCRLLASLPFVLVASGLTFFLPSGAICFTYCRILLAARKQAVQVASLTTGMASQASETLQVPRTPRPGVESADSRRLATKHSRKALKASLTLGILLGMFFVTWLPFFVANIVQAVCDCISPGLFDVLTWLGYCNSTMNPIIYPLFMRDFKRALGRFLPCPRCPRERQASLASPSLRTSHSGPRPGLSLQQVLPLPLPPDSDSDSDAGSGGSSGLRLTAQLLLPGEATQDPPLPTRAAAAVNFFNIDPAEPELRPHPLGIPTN
A general note: Loss of bound radioactivity is the signal in a displacement assay; it reports binding, not function.

Assay [4] concerns the target T3, 5-hydroxytryptamine receptor 6. In words: Antagonist activity at human 5HT6 receptor expressed in HEK293 cells assessed as inhibition of 5-HT-stimulated cAMP accumulation by HTRF assay relative to untreated control. It counts as functional, cell-based. The method in brief: (§1)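 HEK-293F cells stably expressing human 5-HT6, serum-starved overnight, 20,000 cells/well in Ham's F12 with 1 mM IBMX and 20 µM pargyline. Compound or DMSO vehicle (final DMSO ≤2%) added for 30 min at 37 °C, with 5-HT present in antagonist mode. HTRF cAMP detection with cryptate and XL-665, 1 h at room temperature, read at 665/620 nm.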
(cAMP levels reflect the balance of adenylyl cyclase and phosphodiesterase activity.)

Assay [5] shares this target. Kind of assay: Displacement of [3H]LSD from human 5HT6 receptor expressed in HEK293 cells at 100 nM. The format is cell-based.
The target is the same in assay [6]. In words: Antagonist activity at human 5HT6 receptor expressed in HEK293 cells assessed as inhibition of 5-HT-stimulated cAMP accumulation by HTRF assay. It counts as functional, cell-based. The method in brief: as §1
The target of assay [7] is Sodium-dependent serotonin transporter (Homo sapiens, UniProt P31645). In words: Inhibition of human SERT.
Chain of Sodium-dependent serotonin transporter (P31645 whole entry): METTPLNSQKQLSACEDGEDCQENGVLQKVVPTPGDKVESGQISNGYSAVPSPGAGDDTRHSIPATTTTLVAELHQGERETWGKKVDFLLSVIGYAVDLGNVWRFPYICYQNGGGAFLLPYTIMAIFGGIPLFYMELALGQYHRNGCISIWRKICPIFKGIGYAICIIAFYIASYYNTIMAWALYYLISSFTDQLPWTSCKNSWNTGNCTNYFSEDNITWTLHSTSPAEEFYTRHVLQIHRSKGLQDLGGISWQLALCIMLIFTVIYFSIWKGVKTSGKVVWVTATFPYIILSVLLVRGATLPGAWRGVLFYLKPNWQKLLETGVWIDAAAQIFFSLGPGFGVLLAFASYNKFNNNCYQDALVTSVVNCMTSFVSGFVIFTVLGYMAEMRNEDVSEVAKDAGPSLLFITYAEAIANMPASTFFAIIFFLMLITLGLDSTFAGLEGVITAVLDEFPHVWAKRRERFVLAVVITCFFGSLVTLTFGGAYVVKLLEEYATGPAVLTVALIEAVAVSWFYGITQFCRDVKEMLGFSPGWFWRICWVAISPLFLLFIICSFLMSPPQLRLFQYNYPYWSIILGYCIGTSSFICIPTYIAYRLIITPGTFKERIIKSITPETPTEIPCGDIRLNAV
Assay [8] deals with T4, 5-hydroxytryptamine receptor 2C (Homo sapiens, UniProt P28335).
T4 sequence (P28335 whole entry): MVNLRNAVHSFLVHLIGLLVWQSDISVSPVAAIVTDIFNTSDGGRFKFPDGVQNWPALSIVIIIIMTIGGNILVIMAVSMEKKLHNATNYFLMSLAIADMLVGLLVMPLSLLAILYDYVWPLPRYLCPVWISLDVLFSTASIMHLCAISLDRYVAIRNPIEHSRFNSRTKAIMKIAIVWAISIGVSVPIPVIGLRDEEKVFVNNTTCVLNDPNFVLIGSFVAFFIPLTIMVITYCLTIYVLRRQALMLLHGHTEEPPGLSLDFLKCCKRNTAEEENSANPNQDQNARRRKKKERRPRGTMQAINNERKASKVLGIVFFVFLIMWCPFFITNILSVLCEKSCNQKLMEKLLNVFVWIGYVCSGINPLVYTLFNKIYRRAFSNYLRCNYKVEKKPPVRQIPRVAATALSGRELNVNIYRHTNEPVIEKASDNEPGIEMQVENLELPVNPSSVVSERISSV
Kind of assay: Inhibition of human 5HT2C receptor.

The target of assay [9] is T5, Adrenergic receptor alpha-1 (Rattus norvegicus, UniProt P15823+P23944+P43140).
T5 sequence (P15823 whole entry): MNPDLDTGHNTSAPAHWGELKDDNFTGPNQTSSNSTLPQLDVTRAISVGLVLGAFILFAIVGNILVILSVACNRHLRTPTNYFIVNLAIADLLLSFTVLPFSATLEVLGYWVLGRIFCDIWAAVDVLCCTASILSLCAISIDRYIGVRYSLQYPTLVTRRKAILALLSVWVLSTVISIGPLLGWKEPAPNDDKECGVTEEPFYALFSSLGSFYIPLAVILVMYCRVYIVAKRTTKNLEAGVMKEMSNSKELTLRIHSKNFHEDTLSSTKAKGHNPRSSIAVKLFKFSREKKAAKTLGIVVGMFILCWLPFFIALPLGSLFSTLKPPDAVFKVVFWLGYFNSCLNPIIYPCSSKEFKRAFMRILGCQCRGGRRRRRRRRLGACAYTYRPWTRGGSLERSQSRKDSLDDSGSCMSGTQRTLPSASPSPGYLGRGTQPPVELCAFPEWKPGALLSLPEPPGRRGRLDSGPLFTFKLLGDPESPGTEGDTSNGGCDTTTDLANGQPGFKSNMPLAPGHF
T5 sequence (P23944 whole entry): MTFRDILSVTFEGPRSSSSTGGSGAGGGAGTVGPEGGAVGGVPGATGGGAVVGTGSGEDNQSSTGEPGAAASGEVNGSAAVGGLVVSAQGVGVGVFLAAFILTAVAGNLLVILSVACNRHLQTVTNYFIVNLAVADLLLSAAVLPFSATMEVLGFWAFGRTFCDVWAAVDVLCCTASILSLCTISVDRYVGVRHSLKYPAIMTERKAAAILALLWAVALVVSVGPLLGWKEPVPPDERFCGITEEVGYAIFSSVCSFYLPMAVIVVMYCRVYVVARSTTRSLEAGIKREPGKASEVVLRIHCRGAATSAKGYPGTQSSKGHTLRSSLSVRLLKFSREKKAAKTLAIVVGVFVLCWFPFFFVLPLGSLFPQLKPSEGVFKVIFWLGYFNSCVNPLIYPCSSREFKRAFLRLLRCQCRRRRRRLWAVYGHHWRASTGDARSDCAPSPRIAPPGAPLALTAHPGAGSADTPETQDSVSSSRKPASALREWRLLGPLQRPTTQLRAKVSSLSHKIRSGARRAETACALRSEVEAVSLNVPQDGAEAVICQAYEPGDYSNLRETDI
T5 sequence (P43140 whole entry): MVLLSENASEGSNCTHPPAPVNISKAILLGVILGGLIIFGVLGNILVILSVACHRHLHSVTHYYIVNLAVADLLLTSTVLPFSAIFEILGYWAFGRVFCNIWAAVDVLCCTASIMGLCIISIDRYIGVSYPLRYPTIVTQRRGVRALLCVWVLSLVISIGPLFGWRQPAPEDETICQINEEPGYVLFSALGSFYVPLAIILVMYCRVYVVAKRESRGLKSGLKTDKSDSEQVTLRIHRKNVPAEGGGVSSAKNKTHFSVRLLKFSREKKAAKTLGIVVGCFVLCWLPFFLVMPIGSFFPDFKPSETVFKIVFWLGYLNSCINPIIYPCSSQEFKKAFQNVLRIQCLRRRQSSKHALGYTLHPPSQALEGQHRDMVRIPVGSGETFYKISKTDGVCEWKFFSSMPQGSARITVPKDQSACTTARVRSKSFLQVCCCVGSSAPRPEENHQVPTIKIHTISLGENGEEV
In words: Inhibition of rat alpha1 adrenergic receptor.

In assay [10] the target is T3, 5-hydroxytryptamine receptor 6. In words: Agonist activity at human 5HT6 receptor expressed in HEK293 cells assessed as stimulation of cAMP accumulation by HTRF assay relative to control. The format is functional, cell-based. The method in brief:
as §1

The target is the same in assay [11]. In words: Agonist activity at 5HT6 receptor. The format is functional. The method in brief:
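HEK-293F cells stably expressing human 5-HT6, kept overnight in serum-free medium, then 20,000 cells/well in Ham's F12 with 1 mM IBMX and pargyline. Compound (DMSO at most 2% final) added for 30 min at 37 °C without 5-HT. cAMP measured by HTRF (cryptate plus XL-665), 1 h at room temperature, 665/620 nm ratio read.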

The target is the same in assay [12]. Kind of assay: Binding affinity to 5HT6 receptor.
Assay [13] has the same target. Kind of assay: Antagonist activity at 5HT6 receptor. The format is functional.

Usually IC50 stands for the concentration that gives 50% inhibition. By Ki is commonly meant a dissociation constant, usually derived from enzyme kinetics or from competition with a known ligand. Read a low Ki as higher affinity. For orientation: inhibition means the share of the control response that was lost under treatment. For the compound `CC1=C(C2CCCN(C)C2)c2cc(NS(=O)(=O)c3c(Cl)nc4sccn34)ccc2C1` (stereo unspecified), the half-maximal inhibitory concentration (IC50) in [1] was 1210 nM; in assay [2], above 10000 nM. Besides, in [3], the Ki amounted to 18 nM. Moreover, the Imax in assay [4] came out at 28%. This compound also yielded an inhibition in assay [5] of 86%.
In the case of `Cc1c(S(=O)(=O)Nc2ccc3c(c2)C([C@H]2CCN(C)C2)=CC3)sc2ccc(Cl)cc12`, in assay [5], the inhibition is 57%.
`CC1=C(C2CCCN(C)C2)c2cc(NS(=O)(=O)c3sc4ccc(Cl)cc4c3C)ccc2C1` (stereo unspecified) yielded an inhibition in [5] of 22%.
Take `CC1=CC(C)(C)c2ccc(NS(=O)(=O)c3c(Cl)nc4sccn34)cc21`: the concentration for half-maximal inhibition (IC50) was above 10000 nM in [1]; above 10000 nM in [2]; 2400 nM in assay [6]; above 10000 nM in assay [7]; above 10000 nM in assay [8]. Besides, the inhibition constant Ki in [3] was 80 nM. For the same compound, the Imax in [4] is 92%. The compound also had an inhibition in assay [5] of 75%.
As a reminder, the Emax is the greatest response seen or fitted, relative to the assay's reference. With `COc1cc2c(cc1NS(=O)(=O)c1c(Cl)nc3sccn13)C(C)=C(C)C2`, the IC50 in assay [1] is above 1000 nM; in assay [2], above 10000 nM; in assay [7] it was above 10000 nM; in assay [9] it was above 10000 nM; in [8], above 1000 nM. In assay [3], this compound yielded an inhibition constant Ki of 64 nM. Moreover, the Imax in assay [4] was 10%. Besides, the inhibition in assay [5] turned out to be 84%. Besides, in assay [10], the maximal response (Emax) amounted to 49%.
By EC50 is commonly meant the concentration that produces a half-maximal response. Compound `O=S(=O)(Nc1ccc2[nH]cc(C[C@H]3CCCN3)c2c1)c1ccc(C(F)(F)F)cc1` registered an EC50 in assay [11] of 4.5 nM. Further, the Ki in [12] came to 0.4 nM.
`CN(C)Cc1cn(S(=O)(=O)c2ccccc2)c2ccccc12` returned an IC50 in assay [13] of 880 nM. In assay [12], this compound displayed a Ki of 3 nM.
In turn, `Cc1cn(S(=O)(=O)c2ccc(N)cc2)c2ccccc12` gave an IC50 in assay [13] of 320 nM.
`O=S(=O)(Nc1ccc2[nH]cc(C[C@@H]3CCCN3)c2c1)c1ccc(C(F)(F)F)cc1` displayed an IC50 in [13] of 21.6 nM. This compound registered an inhibitory constant (Ki) in [12] of 10 nM.
